Experimental data from different studies.
Target: MAP kinase-activated protein kinase 2 (MAPKAPK2, Homo sapiens, UniProt P49137)

SMILES | read-out | method | concentration | remaining binding
N[C@@H]1CCN(c2nccc(-c3cnn4ncccc34)n2)C1 | binding | – | 1 µM | 100%
CNCc1ccccc1-c1csc([C@@H](C)Nc2nc(C)nc3cc(OC)c(OC)cc23)c1 | cell-free assay | competition with immobilised ligand | 1 µM | 83%
O=C(NCC1CCOCC1)c1n[nH]cc1NC(=O)c1c(F)cccc1F | binding | competition with immobilised ligand | 1 µM | 66%
Cc1cnc(Nc2ccc(C(=O)N3CCC(N4CCCC4)CC3)cc2)nc1-c1cc2ccccc2s1 | binding | competition with immobilised ligand | 1 µM | 100%
COc1cnc(Nc2cccc(S(N)(=O)=O)c2)nc1N1CCN(c2ccccc2)CC1 | binding | competition with immobilised ligand | 1 µM | 100%
NS(=O)(=O)c1cc(NC(=O)Cc2ccccc2)ccc1Oc1cccc(Cl)c1 | cell-free assay | competition with immobilised ligand | 1 µM | 100%
O=C(c1ccc(Nc2ncc(Cl)c(-c3ccc(Cl)s3)n2)cc1)N1CCC(N2CCCC2)CC1 | binding | competition with immobilised ligand | 1 µM | 100%
COc1cc(-c2cn(C3CCc4ccccc4N(CC(F)(F)F)C3=O)nn2)ccc1-n1ccc(C)n1 (centres unmarked) | cell-free assay | competition with immobilised ligand | 1 µM | 90%
CN(C)c1ncc(F)c(-c2cnn3ncccc23)n1 | binding | – | 1 µM | 100%
N#Cc1ccccc1CSc1nnc2c(n1)[nH]c1ccccc12 | binding | competition with immobilised ligand | 10 µM | 82%
CN(c1nccc(-c2cnn3ncccc23)n1)C1CC1 | binding | – | 1 µM | 83%
Cc1c(C(=O)O)cc(-c2ccc(C3CCNCC3)cc2)c2ccc(-c3ccc(C(F)(F)F)cc3)cc12 | binding | competition with immobilised ligand | 1 µM | 88%
c1cnn2ncc(-c3ccnc(N4CCC45COC5)n3)c2c1 | binding | – | 1 µM | 100%
CCN1CCN(Cc2ccc(C(=O)Nc3ccc(C)c(Oc4ccc5c(c4)CC(=O)N5)c3)cc2C(F)(F)F)CC1 | binding | competition with immobilised ligand | 1 µM | 100%
O=C(c1ccc(Nc2ncc(Cl)c(-c3cc4ccccc4s3)n2)cc1)N1CCC(N2CCCC2)CC1 | binding | competition with immobilised ligand | 1 µM | 100%
C[C@H]1CCN(c2nccc(-c3cnn4ncccc34)n2)C1 | binding | – | 1 µM | 100%
CCCOc1ccc([C@H]2[C@H](C(=O)O)[C@@H](c3ccc4c(c3)OCO4)CN2CC(=O)Nc2c(CC)cccc2CC)cc1 | cell-free assay | competition with immobilised ligand | 1 µM | 100%
C[C@@H](c1ccc(-n2cnc3c(N)ncnc32)cc1)N1CCc2nn(C)c(Cc3ccccc3)c2C1=O | binding | competition with immobilised ligand | 0.1 µM | 49%
Cc1c[nH]c2nccc(Oc3c(F)cc(Nc4cc(Cl)nc(N)n4)cc3F)c12 | cell-free assay | competition with immobilised ligand | 0.1 µM | 100%
c1cncc(-c2cccc(Nc3nccc(NC4CCCCC4)n3)c2)c1 | binding | competition with immobilised ligand | 10 µM | 100%
COc1ccc2c(O[C@@H]3C[C@H]4C(=O)N[C@]5(C(=O)O)CC5/C=C\CCCCC[C@H](NC(=O)OC5CCCC5)C(=O)N4C3)cc(-c3csc(NC(=O)C(C)C)n3)nc2c1C (some centres unmarked) | cell-free assay | competition with immobilised ligand | 1 µM | 60%
F[C@@H]1CCN(c2nccc(-c3cnn4ncccc34)n2)C1 | binding | – | 1 µM | 93%
C[C@@H]1CN(c2ccc3ncc(-c4ccc5[nH]nc(C6CC6)c5c4)n3n2)C[C@H](C)O1 | binding | competition with immobilised ligand | 0.5 µM | 89%
